Source: ChEMBL document CHEMBL1250552, “Quantitative structure-activity relationship studies of threo-methylphenidate analogs” (Bioorg Med Chem, 2010)

Target: Sodium-dependent dopamine transporter (Rattus norvegicus, UniProt P23977)
Experiment: Displacement of [3H]WIN 35428 from Sprague-Dawley rat striatal tissue after 2 hrs by liquid scintillation counting
Type: tissue-based, Striatum
Details: read-out: IC50
Procedure, shortened: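 Male Sprague–Dawley rats anesthetized with CO₂ gas. Crude synaptosomal P₂ fraction made from striatum and homogenized in 25 mM sodium phosphate, pH 7.7, at 0 °C. Rapid filtration through glass microfiber filters, then scintillation counting.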

Chain of Sodium-dependent dopamine transporter (P23977 whole entry): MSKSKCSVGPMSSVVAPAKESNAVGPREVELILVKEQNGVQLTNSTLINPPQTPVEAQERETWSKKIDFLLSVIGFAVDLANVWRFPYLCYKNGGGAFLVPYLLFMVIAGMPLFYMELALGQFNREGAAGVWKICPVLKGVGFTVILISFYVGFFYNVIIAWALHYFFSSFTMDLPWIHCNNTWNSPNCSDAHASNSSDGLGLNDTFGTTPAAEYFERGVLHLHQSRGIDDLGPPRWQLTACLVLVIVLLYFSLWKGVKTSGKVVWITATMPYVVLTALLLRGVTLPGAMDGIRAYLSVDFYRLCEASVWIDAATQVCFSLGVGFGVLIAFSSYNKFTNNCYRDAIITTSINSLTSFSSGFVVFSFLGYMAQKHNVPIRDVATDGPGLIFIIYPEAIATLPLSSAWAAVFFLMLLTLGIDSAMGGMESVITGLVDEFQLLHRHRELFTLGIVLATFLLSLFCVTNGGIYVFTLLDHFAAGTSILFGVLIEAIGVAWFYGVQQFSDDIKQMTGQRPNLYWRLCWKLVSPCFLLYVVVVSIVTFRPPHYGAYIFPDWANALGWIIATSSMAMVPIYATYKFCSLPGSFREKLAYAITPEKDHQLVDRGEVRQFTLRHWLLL

Point of comparison: `CCN1CCCC[C@@H]1[C@H](CO)c1ccccc1` (racemic), IC50 2340 nM. Against it:
- OC[C@H](c1ccccc1)[C@H]1CCCCN1CCc1ccccc1 (racemic) — 1.6-fold lower, 1430 nM
- CN(C)C(=O)[C@H](c1ccccc1)[C@H]1CCCCN1Cc1ccccc1 (racemic) — within 1.5-fold, 1730 nM
- COC(=O)[C@H](c1ccccc1)[C@H]1CCCCN1Cc1ccccn1 (racemic) — 6.3-fold lower, 369 nM
- COC(=O)[C@H](c1ccc2ccccc2c1)[C@H]1CCCCN1 — 210-fold lower, 11 nM
- COC(=O)[C@H](c1ccccc1F)[C@H]1CCCCN1 — 1.6-fold lower, 1420 nM
- COC(=O)[C@H](c1ccccc1)[C@H]1CCCCN1Cc1ccoc1 (racemic) — 5.1-fold lower, 459 nM
- NC(=O)[C@H](c1ccc(Cl)c(Cl)c1)[C@H]1CCCCN1 (racemic) — 140-fold lower, 16.4 nM
- COC(=O)[C@H](c1ccc(OCO)c(CO)c1)[C@H]1CCCCN1C — 3.8-fold lower, 620 nM
- COC(=O)[C@H](c1cccc(Cl)c1)[C@H]1CCCCN1Cc1ccccc1 (racemic) — 57-fold lower, 41.2 nM
- COC(=O)[C@H](c1ccccc1Br)[C@@]1(C)CCCCN1 — within 1.5-fold, 1870 nM
- COC(=O)[C@H](c1ccccc1)[C@H]1CCCCN1Cc1cccs1 (racemic) — 10-fold lower, 224 nM
- COC(=O)[C@H](c1cccc(Cl)c1)[C@H]1CCCCN1 — 460-fold lower, 5.1 nM
- COC(=O)[C@H](c1ccccc1)[C@H]1CCCCN1Cc1ccc(OC)cc1 (racemic) — 30-fold lower, 79.1 nM
- COC(=O)[C@H](c1ccc(Cl)c(Cl)c1)[C@H]1CCCCN1Cc1ccccc1 (racemic) — 31-fold lower, 76.3 nM
- COC[C@H](c1ccc(Cl)c(Cl)c1)[C@H]1CCCCN1Cc1ccccc1 (racemic) — 560-fold lower, 4.2 nM
- COC(=O)[C@H](c1ccccc1)[C@H]1CCCCN1Cc1ccc(Cl)s1 (racemic) — 6-fold lower, 392 nM
- COC[C@H](c1ccccc1)[C@H]1CCCCN1 (racemic) — 24-fold lower, 97.1 nM
- COC(=O)[C@H](c1ccccc1)[C@H]1CCCCN1CCc1ccccc1 (racemic) — 3.5-fold lower, 678 nM
- COC[C@H](c1ccc(Cl)c(Cl)c1)[C@H]1CCCCN1 (racemic) — 1400-fold lower, 1.7 nM
- COC(=O)[C@H](c1cc(Cl)cc(Cl)c1)[C@H]1CCCCN1 (racemic) — 36-fold lower, 65.6 nM
- COC(=O)[C@H](c1cccc(O)c1)[C@H]1CCCCN1 — 7.3-fold lower, 321 nM
- COC(=O)[C@H](c1ccccc1)[C@H]1CCCCN1Cc1cccnc1 (racemic) — 14-fold lower, 173 nM
- COC(=O)[C@H](c1ccc(C)cc1)[C@H]1CCCCN1 — 71-fold lower, 33 nM
- COC(=O)[C@H](c1cccc(F)c1)[C@H]1CCCCN1 — 58-fold lower, 40.5 nM
- COC[C@H](c1ccccc1)[C@H]1CCCCN1Cc1ccccc1 — 130-fold lower, 17.8 nM
- COC(=O)[C@H](c1cccc(Br)c1)[C@H]1CCCCN1 — 560-fold lower, 4.18 nM
- COC(=O)[C@H](c1ccccc1Cl)[C@H]1CCCCN1 — within 1.5-fold, 1950 nM
- COC(=O)[C@H](c1ccccc1)[C@H]1CCCCN1CCCCc1ccccc1 (racemic) — 11-fold lower, 205 nM
- COC(=O)[C@H](c1cc(C)cc(C)c1)[C@H]1CCCCN1 (racemic) — 2-fold higher, 4690 nM
- COC(=O)[C@H](c1ccccc1)[C@H]1CCCCN1CCCCCCc1ccccc1 (racemic) — 3.6-fold lower, 656 nM
- OC[C@H](c1ccccc1)[C@H]1CCCCN1Cc1cccc(Cl)c1 (racemic) — 91-fold lower, 25.8 nM
- COC(=O)[C@H](c1ccccc1)[C@H]1CCCCN1Cc1ccc(N=C=S)cc1 (racemic) — 5.5-fold lower, 422 nM
- COC(=O)[C@H](c1ccccc1)[C@H]1CCCCN1CCCc1ccccc1 (racemic) — 8.8-fold lower, 267 nM
- OC[C@H](c1ccc(Cl)c(Cl)c1)[C@H]1CCCCN1Cc1ccccc1 (racemic) — 850-fold lower, 2.74 nM
- OC[C@H](c1ccccc1)[C@H]1CCCCN1 (racemic) — 5.2-fold lower, 448 nM
- COC(=O)[C@H](c1ccc(Cl)c(Cl)c1)[C@H]1CCCCN1 — 440-fold lower, 5.3 nM
- COC(=O)[C@H](c1ccccc1)[C@H]1CCCCN1Cc1cccc(Cl)c1 (racemic) — 22-fold lower, 106 nM
- COC(=O)[C@H](c1ccc(F)cc1)[C@H]1CCCCN1 — 67-fold lower, 35 nM
- COC(=O)[C@H](c1ccc(I)cc1)[C@H]1CCCCN1 — 170-fold lower, 14 nM
- CCc1ccc([C@@H](C(=O)OC)[C@H]2CCCCN2)cc1 (racemic) — 3.2-fold lower, 737 nM
- COC(=O)[C@H](c1ccc(Cl)cc1)[C@H]1CCCCN1 — 110-fold lower, 20.6 nM
- COC(=O)[C@H](c1ccccc1)[C@H]1CCCCN1Cc1ccncc1 (racemic) — 18-fold lower, 128 nM
- O=C(OCc1ccccc1)[C@H](c1ccccc1)[C@H]1CCCCN1 (racemic) — 2.3-fold lower, 1020 nM
- OC[C@H](c1ccccc1)[C@H]1CCCCN1CCCc1ccccc1 (racemic) — 12-fold lower, 194 nM
- COC(=O)[C@H](c1ccc(N)cc1)[C@H]1CCCCN1 — 68-fold lower, 34.5 nM
- COC(=O)[C@H](c1ccccc1)[C@H]1CCCCN1Cc1ccsc1 (racemic) — 16-fold lower, 143 nM
- COC(=O)[C@H](c1ccccc1)[C@H]1CCCCN1Cc1ccccc1Cl (racemic) — 9.6-fold lower, 243 nM
- COC(=O)[C@H](c1ccccc1)[C@H]1CCCCN1CCCCCc1ccccc1 (racemic) — within 1.5-fold, 1570 nM
- COC(=O)[C@H](c1ccc(C(F)(F)F)cc1)[C@H]1CCCCN1 — 3.8-fold lower, 615 nM
- COC(=O)[C@H](c1ccc(OC)c(OC)c1)[C@H]1CCCCN1 — 2.9-fold lower, 810 nM
- COC(=O)[C@H](c1ccccc1)[C@H]1CCCCN1Cc1ccco1 (racemic) — 4.4-fold lower, 536 nM
- COC(=O)[C@H](c1ccccc1)[C@H]1CCCCN1Cc1ccc([N+](=O)[O-])cc1 (racemic) — 21-fold lower, 113 nM
- OC[C@H](c1ccc(Cl)c(Cl)c1)[C@H]1CCCCN1 (racemic) — 560-fold lower, 4.2 nM
- COC(=O)[C@H](c1ccc([N+](=O)[O-])cc1)[C@H]1CCCCN1 — 4.7-fold lower, 494 nM
- NC(=O)[C@H](c1ccccc1)[C@H]1CCCCN1 (racemic) — within 1.5-fold, 1730 nM
- COC(=O)[C@H](c1cccc(N)c1)[C@H]1CCCCN1 — 8.8-fold lower, 265 nM
- COC(=O)[C@H](c1ccccc1)[C@H]1CCCCN1Cc1ccc(Cl)cc1 (racemic) — 75-fold lower, 31.2 nM
- COC(=O)[C@H](c1cccc(Cl)c1)[C@@]1(C)CCCCN1C — 15-fold lower, 160 nM
- COC(=O)[C@H](c1ccccc1)[C@H]1CCCCN1Cc1ccccc1 — 44-fold lower, 52.9 nM
- OC[C@H](c1ccccc1)[C@H]1CCCCN1Cc1ccccc1 — 99-fold lower, 23.7 nM
- OC[C@H](c1cccc(F)c1)[C@H]1CCCCN1 (racemic) — 8.3-fold lower, 281 nM
- CC(=O)OC[C@H](c1ccccc1)[C@H]1CCCCN1 (racemic) — 3.4-fold lower, 690 nM
- NC(=O)[C@H](c1ccccc1)[C@H]1CCCCN1Cc1ccccc1 (racemic) — 6.1-fold lower, 384 nM
- OC[C@H](c1ccccc1)[C@H]1CCCCN1CCCCc1ccccc1 (racemic) — 3.8-fold lower, 623 nM
- COC(=O)[C@H](c1ccc(Br)cc1)[C@H]1CCCCN1 — 340-fold lower, 6.9 nM
- C=CCN1CCCC[C@@H]1[C@H](C(=O)OC)c1ccccc1 (racemic) — 3.9-fold lower, 597 nM
- C#CCN1CCCC[C@@H]1[C@H](C(=O)OC)c1ccccc1 (racemic) — 2.9-fold lower, 821 nM

Same assay, conditions: read-out: pIC50 (converted)

Point of comparison: `COC(=O)[C@H](c1ccc(C)cc1)[C@H]1CCCCN1C`, IC50 141 nM. Against it:
- OC[C@H](c1ccc(Cl)c(Cl)c1)[C@H]1CCCCN1Cc1ccccc1 (racemic) — 52-fold lower, 2.69 nM
- COC(=O)[C@H](c1ccc(O)cc1)[C@H]1CCCCN1C — 8.5-fold higher, 1200 nM
